For series [1], the system named is RAW264.7. Put plainly: Antiinflammatory activity in LPS-stimulated mouse RAW264.7 cells assessed as NO production at 10 uM treated 1 hr before LPS challenge measured after 24 hrs by Griess reagent assay (RVb= 28.72 +/- 1.31 uM). In kind it is functional. In outline:
(§1)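 Culture medium (phenol red-free) collected after 1 h compound pretreatment then 24 h with LPS 1 µg/mL; mixed 1:1 with Griess reagent (1% sulfanilamide in 5% phosphoric acid plus 0.1% naphthylethylenediamine-HCl), 10 min room temperature, absorbance 550 nm. Nitrite quantified against NaNO2 serial-dilution standard curve, fresh medium as blank. L-NIL 10 µM positive control; means ± S.E.M., three independent experiments.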

Series [2] deals with RAW264.7. Put plainly: Antiinflammatory activity in LPS-stimulated mouse RAW264.7 cells assessed as PGE2 production at 10 uM treated 1 hr before LPS challenge measured after 24 hrs by enzyme immunoassay (RVb=11.5 +/- 0.36 uM). In kind it is functional.
For series [3], the system named is RAW264.7. Put plainly: Cytotoxicity against LPS-stimulated mouse RAW264.7 cells assessed as cell viability at 50 uM after 24 hrs by MTT assay. In kind it is cell-based. Particulars: raw264.7, 24 h. In outline:
(§2)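 MTT viability assay on RAW 264.7 cells at up to 50 µM for 24 h, run both with and without LPS.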
In general terms: Tetrazolium dyes change colour on reduction, which living cells bring about.

Series [4] concerns RAW264.7. Put plainly: Cytotoxicity against mouse RAW264.7 cells assessed as cell viability at 50 uM after 24 hrs by MTT assay. Format: cell-based. Particulars: raw264.7, 24 h. In outline:
as §2

The subject of series [5] is RAW264.7. Put plainly: Antiinflammatory activity in mouse RAW264.7 cells assessed as inhibition of LPS-stimulated NO production treated 1 hr before LPS challenge measured after 24 hrs by Griess reagent assay. Format: functional, cell-based. Put shortly:
as §1
On the technique in general: Griess reagent forms a coloured azo dye with nitrite.

The test system of series [6] is RAW264.7. Put plainly: Antiinflammatory activity in mouse RAW264.7 cells assessed as decrease in LPS-stimulated PGE2 production treated 1 hr before LPS challenge measured after 24 hrs by enzyme immunoassay. In kind it is functional, cell-based. Put shortly:
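Cells pre-incubated 1 h with compound (5, 25, 50 µM tested), then LPS 1 µg/mL for 24 h; PGE2 in culture medium quantified by EIA kit per manufacturer. NS-398 10 µM positive control; means ± S.E.M. of three independent experiments, Student's t-test versus LPS-treated group.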

For series [7], the system named is RAW264.7. The series is described as follows: Antiinflammatory activity in LPS-stimulated mouse RAW264.7 cells assessed as TNFalpha production at 5 uM treated 1 hr before LPS challenge measured after 24 hrs by enzyme immunoassay (RVb=46.7 +/- 4.8 uM). Format: functional.
In series [8] the test system is RAW264.7. The series is described as follows: Antiinflammatory activity in LPS-stimulated mouse RAW264.7 cells assessed as TNFalpha production at 25 uM treated 1 hr before LPS challenge measured after 24 hrs by enzyme immunoassay (RVb=46.7 +/- 4.8 uM). Format: functional.
Series [9] relates to RAW264.7. Put plainly: Antiinflammatory activity in LPS-stimulated mouse RAW264.7 cells assessed as TNFalpha production at 50 uM treated 1 hr before LPS challenge measured after 24 hrs by enzyme immunoassay (RVb=46.7 +/- 4.8 uM). Format: functional.

Structures are written as SMILES.

With `CC(=N)NCCCC[C@H](N)C(=O)O` [L-NIL], the Activity in series [1] was found to be 11.3 µM.
`CS(=O)(=O)Nc1ccc([N+](=O)[O-])cc1OC1CCCCC1` [NS-398]: the Activity in series [2] is 3.2 ng/mL.
Consider `O=C(OCc1ccc(O[C@@H]2O[C@H](CO)[C@@H](O)[C@H](O)[C@H]2O)c(O)c1)c1ccccc1` [SALVIIFOSIDE A], for which the Activity result is “Non-toxic” in series [3], “Non-toxic” in series [4], “Dose-dependent effect” in series [5] and “Dose-dependent effect” in series [6].
For `O=C(/C=C/c1ccccc1O)OCc1ccc(O[C@@H]2O[C@H](CO)[C@@H](O)[C@H](O)[C@H]2O)c(O)c1` [SALVIIFOSIDE B], the Activity entry is “Non-toxic” in [3]; “Non-toxic” in series [4]; “Dose-dependent effect” in [5]; “Dose-dependent effect” in [6]; 43.2 ng/mL in [7]; 24.4 ng/mL in series [8]. Moreover, the Activity in series [9] amounted to 11.2 ng/mL.
Regarding `COc1ccccc1/C=C/C(=O)OCc1ccc(O[C@@H]2O[C@H](CO)[C@@H](O)[C@H](O)[C@H]2O)c(O)c1` [SALVIIFOSIDE C], the Activity result in [3] is “Non-toxic”; in series [4] it was “Non-toxic”; in [5], “Dose-dependent effect”; in [6], “Dose-dependent effect”.

Source of the values: ChEMBL document CHEMBL1152977, “Phenolic glycosides from Alangium salviifolium leaves with inhibitory activity on LPS-induced NO, PGE(2), and TNF-alpha production” (Bioorg Med Chem Lett, 2009).
